Results published in ChEMBL document CHEMBL1765072, “Inhibition of amyloidogenesis by nonsteroidal anti-inflammatory drugs and their hybrid nitrates” (J Med Chem, 2011).
Calls of active or inactive are those of the source. No cut-off for these calls is given here.

Tests used:
[1] = test system: N2a; experiment: Antiamyloidogenic activity in mouse N2A cells transfected with human APP Swedish mutant assessed as amyloid beta (1 to 42) level at 1 uM after 24 hrs by ELISA relative to control
[2] = Cytotoxicity against mouse RAW264.7 cells assessed as cell viability at 100 uM after 24 hrs by MTT assay relative to control; type: cell-based; settings: read-out: Activity
Summary of the method: (§1)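 RAW 264.7 cells given 0.5 mg/ml MTT in medium for 4 h, washed with PBS; formazan dissolved in DMSO, shaken 30 min, absorbance read at 570 nm against a 630 nm reference. Viability expressed relative to DMSO control.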

[3] = test system: N2a (Mus musculus); experiment: Cytotoxicity against mouse N2a/APPsw cells assessed as cell viability at 1 uM after 24 hrs by MTT assay relative to control
[4] = test system: RAW264.7; experiment: Antiinflammatory activity against mouse RAW264.7 cells assessed as LPS-induced nitrate production at 100 uM treated 30 mins before LPS challenge measured after 24 hrs by Griess reagent method relative to control
[5] = test system: RAW264.7; experiment: Antiinflammatory activity against mouse RAW264.7 cells assessed as LPS-induced nitrate production at 10 uM treated 30 mins before LPS challenge measured after 24 hrs by Griess reagent method relative to control
[6] = test system: N2a; experiment: Antiamyloidogenic activity in mouse N2A cells transfected with human APP Swedish mutant assessed as amyloid beta (1 to 42) level at 100 uM after 24 hrs by ELISA relative to control
[7] = Cytotoxicity against mouse RAW264.7 cells assessed as cell viability at 10 uM after 24 hrs by MTT assay relative to control; type: cell-based; settings: read-out: Activity
Summary of the method: as §1

[8] = test system: N2a; experiment: Antiamyloidogenic activity in mouse N2A cells transfected with human APP Swedish mutant assessed as increase of amyloid beta (1 to 40) level at 100 uM after 24 hrs by ELISA; type: functional, cell-based
[9] = test system: N2a; experiment: Antiamyloidogenic activity in mouse N2A cells transfected with human APP Swedish mutant assessed as increase of amyloid beta (1 to 42) level at 100 uM after 24 hrs by ELISA; type: functional, cell-based
[10] = test system: N2a; experiment: Antiamyloidogenic activity in mouse N2A cells transfected with human APP Swedish mutant assessed as increase of amyloid beta (1 to 42)/(1 to 40) ratio at 100 uM after 24 hrs by ELISA; type: functional, cell-based
[11] = test system: N2a; experiment: Antiamyloidogenic activity in mouse N2A cells assessed as degradation of amyloid beta (1 to 40) level at 1 uM treated 24 hrs before amyloid beta (1 to 40) challenge measured after 8 hrs by MALDI/TOF analysis; type: functional, cell-based
Summary of the method: (§2)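 Wild-type N2a cells in DMEM with 0.2 % FBS, drug-treated after PBS wash; conditioned media collected (18 h per methods, 24 h per text), NaN₃ added, centrifuged, then mixed with Aβ1–40 + Aβ1–42 and incubated 8 h at 37 °C. Cell-free media served as control. Aβ measured by 4G8/6E10 immunoprecipitation and MALDI-TOF, normalized to Aβ1–43 spike and to media control; mean and s.d.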

[12] = test system: N2a; experiment: Antiamyloidogenic activity in mouse N2A cells assessed as reduction of amyloid beta (1 to 42)/(1 to 40) ratio at 1 uM treated 24 hrs before amyloid beta (1 to 42)/(1 to 40) challenge measured after 8 hrs by MALDI/TOF analysis; type: functional, cell-based
Summary of the method: as §2

[13] = test system: N2a; experiment: Antiamyloidogenic activity in mouse N2A cells assessed as degradation of amyloid beta (1 to 42) level at 1 uM treated 24 hrs before amyloid beta (1 to 42) challenge measured after 8 hrs by MALDI/TOF analysis; type: functional, cell-based
Summary of the method: as §2

[14] = test system: N2a; experiment: Antiamyloidogenic activity in mouse N2A cells transfected with human APP Swedish mutant assessed as increase of amyloid beta (1 to 37) level at 10 uM after 24 hrs by ELISA; type: functional, cell-based; settings: in the assay text read “immunoprecipitation MALDI-TOF” for “ELISA”
Summary of the method: (§3)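 N2a cells stably expressing Swedish-mutant human APP, 1 × 10⁶ cells/well, drug-treated 24 h in DMEM with 0.2 % FBS without G418. Conditioned media got NaN₃, protease inhibitors and a ~1 ng/mL Aβ1–43 internal standard, then biotinylated 4G8/6E10 immunoprecipitation and linear-positive MALDI-TOF. Peak heights were normalized to Aβ1–43, then to DMSO control.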

[15] = test system: N2a; experiment: Antiamyloidogenic activity in mouse N2A cells transfected with human APP Swedish mutant assessed as increase of amyloid beta (1 to 38) level at 10 uM after 24 hrs by ELISA; type: functional, cell-based; settings: in the assay text read “immunoprecipitation MALDI-TOF” for “ELISA”
Summary of the method: as §3

[16] = test system: N2a; experiment: Antiamyloidogenic activity in mouse N2A cells transfected with human APP Swedish mutant assessed as reduction of amyloid beta (1 to 42) level at 10 uM after 24 hrs by ELISA; type: functional, cell-based
Summary of the method: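 N2a/APPsw cells (25 × 10⁴/well, plated 24 h prior) washed with PBS and treated with drug in DMEM with 0.2 % FBS for 24 h. Supernatant got NaN₃ (0.01 % final) and protease inhibitors, was centrifuged, and Aβ1–42 was measured by human sandwich ELISA. Values normalized to DMSO vehicle; mean and s.e.m., at least 4 experiments on separate passages.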

Compound | level, % of control at 1 µM [1] [%] | viability at 24 h, 100 µM [2] [%] | level, % of control at 100 µM [4] [%] | level, % of control at 10 µM [5] [%] | viability at 24 h, 10 µM [7] [%] | also measured
O=C(O)C1(c2ccc(-c3ccc(C(F)(F)F)cc3)c(F)c2)CC1 | 99.3 | 102 | 62.4 | – | – | viability at 24 h, 1 µM [3]: 97.2%
COc1ccc2c(c1)c(CC(=O)O)c(C)n2C(=O)c1ccc(Cl)cc1 [INDOMETHACIN] | 108 | 92 | 39.8 | 70.9 | 98.7 | level, % of control at 100 µM [6]: 76.7%
O=C(OCCO[N+](=O)[O-])C1(c2ccc(-c3ccc(C(F)(F)F)cc3)c(F)c2)CC1 | – | 128 | 42.8 | – | – | –
O=C(OCCO[N+](=O)[O-])C1(c2ccc(-c3ccc(Cl)c(Cl)c3)c(F)c2)CC1 | – | 135 | 40 | – | – | –
O=C(OCCBr)C1(c2ccc(-c3ccc(C(F)(F)F)cc3)c(F)c2)CC1 | – | 113 | 14.7 | – | – | –
O=C(O)C1(c2ccc(-c3ccc(Cl)c(Cl)c3)c(F)c2)CC1 | 125 | 19.1 | – | – | – | –
CC(C(=O)OCCCCO[N+](=O)[O-])c1ccc(-c2ccccc2)c(F)c1 (stereo unspecified) | – | 108 | 49.8 | – | – | Activity [8]: Active; Activity [9]: Active; Activity [10]: Active; Activity [11]: Active; Activity [12]: Active; Activity [13]: Active
O=C(O)C1(c2ccc(-c3ccc(F)cc3)c(F)c2)CC1 | 90.4 | – | – | 86.4 | 102 | viability at 24 h, 1 µM [3]: 102%
CC1=C(CC(=O)O)c2cc(F)ccc2/C1=C\c1ccc([S+](C)[O-])cc1 (stereo unspecified) | 100 | – | – | 85.7 | 104 | Activity [14]: Active; Activity [15]: Active; inhibition [16]: Active
